Positions count from the first letter of the chain named. “And” between values parts separate entries of the source, which are not always exact repeats. Equal entries are not always repeated. The source made the active and inactive calls. The rule behind the calls is not given here.
Columns and labels:
[1] = system: T1, Vitamin D3 receptor (Homo sapiens), P11473 [R274L]; assay: Agonist activity at human full length VDR R274L mutant expressed in COS7 cells after 24 rs by luciferase reporter gene assay; type: cell-based; conditions: COS-7
T1 sequence (whole entry): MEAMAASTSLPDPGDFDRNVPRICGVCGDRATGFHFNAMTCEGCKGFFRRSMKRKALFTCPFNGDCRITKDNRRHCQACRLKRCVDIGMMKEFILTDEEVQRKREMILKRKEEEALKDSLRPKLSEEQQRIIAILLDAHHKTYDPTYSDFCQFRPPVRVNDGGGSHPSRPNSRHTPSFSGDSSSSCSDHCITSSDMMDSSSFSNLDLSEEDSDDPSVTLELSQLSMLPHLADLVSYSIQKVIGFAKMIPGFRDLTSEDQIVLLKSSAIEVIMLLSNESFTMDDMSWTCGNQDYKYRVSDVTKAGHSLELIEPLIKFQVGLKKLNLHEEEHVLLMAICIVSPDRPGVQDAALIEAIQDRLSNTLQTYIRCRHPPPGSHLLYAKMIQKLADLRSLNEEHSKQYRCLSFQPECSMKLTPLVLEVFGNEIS
How it was run: (§1)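 COS-7 cells grown in DMEM with 5% FCS, seeded at 2 × 10^4 per well. After 24 h, lipofected with mutant full-length hVDR expression plasmid, SPPx3-TK-Luc reporter (three mouse osteopontin VDRE copies) and sea pansy luciferase internal control. Medium changed after 4 h to 5% charcoal-treated FCS. Next day, ligand or ethanol vehicle added for 24 h. Lysate firefly luciferase normalized to the internal control. Triplicate.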

[2] = system: T1, Vitamin D3 receptor (Homo sapiens), P11473 [R274L]; assay: Transactivation of human full length VDR R274L mutant expressed in COS7 cells after 24 rs by luciferase reporter gene assay relative to 1,25(OH)2D3; type: cell-based; conditions: COS-7; how it was run: as §1
[3] = target: T2, Vitamin D3 receptor (Homo sapiens) (UniProt P11473); assay: Agonist activity at human full length VDR W282R mutant expressed in COS7 cells after 24 rs by luciferase reporter gene assay; type: cell-based; conditions: COS-7; how it was run: as §1
T2 sequence (whole entry): T1 sequence (whole entry) with L274R

[4] = system: T3, Vitamin D3 receptor (Rattus norvegicus), P13053 [W282R]; conditions: 5 mM
T3 sequence (whole entry): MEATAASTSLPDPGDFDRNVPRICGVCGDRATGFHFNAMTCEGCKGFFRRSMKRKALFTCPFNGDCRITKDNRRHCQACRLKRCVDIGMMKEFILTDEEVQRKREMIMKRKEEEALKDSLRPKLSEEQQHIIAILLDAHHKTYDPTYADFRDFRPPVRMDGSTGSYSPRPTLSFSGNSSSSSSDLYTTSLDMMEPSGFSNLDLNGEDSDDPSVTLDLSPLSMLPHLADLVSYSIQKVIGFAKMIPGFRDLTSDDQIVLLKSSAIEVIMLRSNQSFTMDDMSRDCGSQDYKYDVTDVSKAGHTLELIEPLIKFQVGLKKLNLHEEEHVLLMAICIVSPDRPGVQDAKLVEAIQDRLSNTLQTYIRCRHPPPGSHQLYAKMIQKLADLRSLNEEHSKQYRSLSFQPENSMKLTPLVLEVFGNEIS

[5] = system: T4, Vitamin D3 receptor (Rattus norvegicus), P13053 [R270L]; conditions: 5 mM
T4 sequence (whole entry): T3 sequence (whole entry) with R270L, R282W

[6] = target: T5, Vitamin D3 receptor (Rattus norvegicus) (UniProt P13053); conditions: 5 mM
T5 sequence (whole entry): T3 sequence (whole entry) with R282W

Activity [1]	Activity [3]	Structure (SMILES)	other results
–	inactive	C[C@H](CCCC(C)(C)O)[C@H]1CC[C@H]2/C(=C/C=C3C[C@@H](O)C(=CCO)[C@H](O)C3)[C@H](CCCO)CC[C@]12C	–
–	inactive	C=CC[C@@H]1CC[C@]2(C)[C@@H]([C@H](C)CCCC(C)(C)O)CC[C@H]2/C1=C/C=C1C[C@@H](O)C(=CCO)[C@H](O)C1	–

Second part, the molecule before the results:

Structure (SMILES)	Activity [1]	Activity [3]	other results
C[C@H](CCCC(C)(C)O)[C@H]1CC[C@H]2/C(=C/C=C3/C[C@@H](O)[C@@](C)(O)[C@H](OCCCO)C3)CCC[C@]12C	inactive	–	–
CCC(O)(CC)CS[C@@H](C)C1=CC[C@H]2/C(=C/C=C3C[C@@H](O)C(=CCO)[C@H](O)C3)CCC[C@]12C	–	–	fold change (FC) [2]: 130 and 46
C[C@H](CCCC(C)(C)O)[C@H]1CC[C@H]2/C(=C/C=C3/C[C@@H](O)C[C@H](OCCO)C3)CCC[C@]12C	Active	–	–
CCCC[C@@H]1CC[C@]2(C)[C@@H]([C@H](C)CCCC(C)(C)O)CC[C@H]2/C1=C/C=C1C[C@@H](O)C[C@H](O)C1	–	inactive	–
C[C@H](CCCC(C)(C)O)[C@H]1CC[C@H]2/C(=C/C=C3/C[C@@H](O)[C@@](C)(O)[C@H](OCCCCO)C3)CCC[C@]12C	inactive	–	–
C[C@H](CCCC(C)(C)O)[C@H]1CC[C@H]2/C(=C/C=C3/C[C@@H](O)C[C@H](OCCCCO)C3)CCC[C@]12C	Active	–	–
C[C@H](CCCC(C)(C)O)[C@H]1CC[C@H]2/C(=C/C=C3/C[C@@H](O)[C@@](C)(O)[C@H](OCCO)C3)CCC[C@]12C	inactive	–	–
C=C1/C(=C\C=C2/CCC[C@]3(C)[C@@H]([C@H](C)CCCC(C)(C)O)CC[C@@H]23)C[C@@H](O)C[C@@H]1O	–	–	ΔTm [4]: 0.1 °C; ΔTm [5]: 2.5 °C; ΔTm [6]: 8.4 °C
